Laboratory results from ChEMBL document CHEMBL2331364, “A synthetic dolastatin 10 analogue suppresses microtubule dynamics, inhibits cell proliferation, and induces apoptotic cell death” (J Med Chem, 2013).
Activity calls are given as the source filed them. The rule behind the calls is not given here.

Key:
MCF7 [1] = assay: Inhibition of microtubule (unknown origin) dynamics in GFP-tubulin transfected human MCF7 cells assessed as decrease in microtubule shortening length at 15 nM by confocal laser scanning microscopy relative to control; format: cell-based
How it was run: (§1)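 EGFP-tubulin transfected MCF-7 cells were treated with vehicle or 15 nM, and individual microtubules were tracked by confocal laser scanning microscopy, 20 microtubules per condition. Life-history parameters were derived as previously described. Significance was tested by one-way ANOVA.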

Capra hircus = species: Capra hircus; assay: (§2) Inhibition of goat brain tubulin polymerization incubated for 20 mins prior to GTP addition measured for 30 mins by 90 degree light scattering-based fluorescence spectrophotometric method
How it was run: (§3)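 Goat brain tubulin (10 μM) was preincubated with compound (5 μM; or 1, 5, 7, 10 μM) in 1 M monosodium glutamate, 3 mM MgCl2, 1 mM EGTA, 25 mM Pipes pH 6.8 on ice for 20 min. GTP (1 mM) was then added and assembly followed by 90° light scattering at 400 nm for 30 min at 37 °C. Experiment run twice.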

[2] = as §2; design: species or system Capra hircus; how it was run: as §3
MCF7 [3] = assay: Inhibition of microtubule (unknown origin) dynamics in GFP-tubulin transfected human MCF7 cells assessed as microtubule rescue events at 15 nM by confocal laser scanning microscopy (reference value: 10 +/- 2 events/min); format: cell-based
How it was run: (§4)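 EGFP-tubulin-transfected MCF-7 cells grown in EMEM with 10% FBS at 37 °C in 5% CO2, exposed to 15 nM compound (DMSO vehicle) or vehicle. Individual microtubules were followed by time-lapse confocal laser scanning microscopy and life-history traces were recorded. Kinetic parameters were derived from these traces, 20 microtubules per condition. Significance was tested by one-way ANOVA.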

HeLa [4] = assay: Induction of mitotic microtubule depolymerization in human HeLa cells at 15 nM after 24 hrs by Hoechst 33258 dye-based fluorescence microscopy; format: cell-based
MCF7 [5] = assay: Inhibition of microtubule (unknown origin) dynamics in GFP-tubulin transfected human MCF7 cells assessed as increase in microtubule rescue frequency at 15 nM by confocal laser scanning microscopy relative to control; format: cell-based; how it was run: as §4
Tubulin (Homo sapiens) = Tubulin (Homo sapiens) (UniProt P68371+Q9H4B7+P0DPH7+P68366+Q13509+Q71U36+P04350+Q3ZCM7+P07437+P68363+Q9BQE3+Q6PEY2+Q13885+Q9BVA1+Q9BUF5); assay: Induction of tubulin (unknown origin) dimer aggregation at 10 uM after 20 mins by transmission electron microscopy; format: protein-complex assay
How it was run: (§5)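 Goat brain tubulin (10 μM) was preincubated with 5 or 10 μM on ice for 20 min, then polymerized with 1 mM GTP at 37 °C in glutamate assembly buffer. Polymers were fixed in 0.5% glutaraldehyde, negatively stained with 2% uranyl acetate, and imaged by transmission EM.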

Homo sapiens [6] = species: Homo sapiens; assay: Inhibition of microtubule (unknown origin) assembly at 5 uM incubated for 15 mins prior to GTP addition measured for 30 mins by 90 degree light scattering-based fluorescence spectrophotometric method
How it was run: (§6)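 MAP-rich tubulin (1 mg/mL) was preincubated with 1, 3, 5 or 10 μM in PEM buffer (25 mM Pipes pH 6.8, 3 mM MgCl2, 1 mM EGTA) for 15 min on ice. GTP (1 mM) was then added and assembly monitored by 90° light scattering at 400 nm for 30 min at 37 °C.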

MCF7 [7] = assay: Inhibition of microtubule (unknown origin) dynamics in GFP-tubulin transfected human MCF7 cells assessed as increase in microtubule pause time at 15 nM by confocal laser scanning microscopy relative to control; format: cell-based; how it was run: as §4
HeLa [8] = assay: Antimitotic activity in human HeLa cells assessed as increase in phosphohistone H3 (Ser10) positive cell population at 7 nM after 24 hrs by fluorescence microscopic analysis (reference value: 3 +/- 0.3 %); format: functional
MCF7 [9] = assay: Inhibition of microtubule (unknown origin) dynamics in GFP-tubulin transfected human MCF7 cells assessed as decrease in microtubule catastrophe frequency at 15 nM by confocal laser scanning microscopy relative to control; format: cell-based; how it was run: as §1
MCF7 [10] = assay: Inhibition of microtubule (unknown origin) dynamics in GFP-tubulin transfected human MCF7 cells assessed as microtubule growth time at 15 nM by confocal laser scanning microscopy (reference value: 0.9 +/- 0.1 min); format: cell-based; how it was run: as §4
HeLa [11] = assay: Induction of apoptosis in human HeLa cells assessed as genomic DNA fragmentation at 7 to 30 nM after 40 hrs by ethidium bromide staining-based electrophoresis; format: functional, cell-based
HeLa [12] = assay: Inhibition of mitosis in human HeLa cells assessed as mitotic index ratio at 7 nM after 24 hrs by Hoechst 33258 DNA staining assay (reference value: 3.2); format: functional
How it was run: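 HeLa cells were treated with vehicle or 7, 15 or 30 nM compound for 24 or 48 h. DNA was stained with Hoechst 33258, and mitotic cells were counted by fluorescence microscopy to give the mitotic index, compared against vehicle-treated cells.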

MCF7 [13] = assay: Inhibition of microtubule (unknown origin) dynamics in GFP-tubulin transfected human MCF7 cells assessed as microtubule pause time at 15 nM by confocal laser scanning microscopy (reference value: 35 +/- 8 %); format: cell-based; design: scale not given: the % may be the effect or the level left; how it was run: as §4
HeLa [14] = assay: Antiproliferative activity against human HeLa cells assessed as median dose after 24 hrs; format: functional
How it was run: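 HeLa cells treated for 24 h with each agent alone and in combinations. The median dose (Dm) was taken from the median dose plot, and combination index was computed as CI = (D)1/(Dx)1 + (D)2/(Dx)2.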

Homo sapiens [15] = species: Homo sapiens; assay: Inhibition of microtubule (unknown origin) assembly at 1 uM incubated for 15 mins prior to GTP addition measured for 30 mins by 90 degree light scattering-based fluorescence spectrophotometric method; how it was run: as §6
Homo sapiens [16] = species: Homo sapiens; assay: Inhibition of microtubule (unknown origin) assembly at 5 uM after 20 mins by transmission electron microscopy; how it was run: as §5
HeLa [17] = assay: Antimitotic activity in human HeLa cells assessed as increase in phosphohistone H3 (Ser10) positive cell population at 15 nM after 24 hrs by fluorescence microscopic analysis (reference value: 3 +/- 0.3 %); format: functional
HeLa [18] = assay: Cell cycle arrest in human HeLa cells assessed as accumulation at G2/M phase at 30 nM after 24 hrs by propidium iodide staining-based flow cytometry (reference value: 4%); format: functional
HeLa [19] = assay: Antimitotic activity in human HeLa cells assessed as increase in phosphohistone H3 (Ser10) positive cell population after 24 hrs by fluorescence microscopic analysis; format: functional, cell-based
HeLa [20] = assay: Inhibition of microtubule-kinetochore attachment in human HeLa cells assessed as Mad2 accumulation at kinetochoric region at 15 to 45 nM after 24 hrs by Hoechst 33258 dye-based Hec1 staining assay; format: cell-based
HeLa [21] = assay: Induction of apoptosis in human HeLa cells assessed as apoptotic cells at 35 nM after 24 hrs by annexin V-FITC/propidium iodide staining-based FACS analysis; format: functional
How it was run: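 HeLa cells were exposed to 35 nM for 10 or 24 h, stained with annexin V and propidium iodide using a kit, and apoptotic cells were quantified by FACS. Nocodazole (700 nM) served as comparator.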

HeLa [22] = assay: Induction of interphase microtubule depolymerization in human HeLa cells at 7 nM after 24 hrs by Hoechst 33258 dye-based fluorescence microscopy relative to control; format: cell-based
MCF7 [23] = assay: Inhibition of microtubule (unknown origin) dynamics in GFP-tubulin transfected human MCF7 cells assessed as microtubule catastrophe events at 15 nM by confocal laser scanning microscopy (reference value: 4 +/- 1.2 events/min); format: cell-based; how it was run: as §4

In the case of `CC[C@H](C)[C@@H]([C@@H](CC(=O)NC[C@H]1O[C@H](C(=O)NCCc2ccccc2)[C@@H](OC)[C@@H]1OC)OC)N(C)C(=O)[C@@H](NC(=O)[C@@H](NC)C(C)C)C(C)C`, the inhibition (MCF7 [1]) is reported as 44%, the inhibition (Capra hircus) is reported as “Dose-dependent effect” and the IC50 [2] is reported as 6 µM. For the same compound, the Activity (MCF7 [3]) was 12 min⁻¹, the Activity (HeLa [4]) was “Active” and the inhibition (MCF7 [5]) was 40%. For the same compound, the Activity (Tubulin (Homo sapiens)) was “Active”, the inhibition (Homo sapiens [6]) was 48% and the inhibition (MCF7 [7]) was 50%. It also gave an Activity (HeLa [8]) of 6.6%, an inhibition (MCF7 [9]) of 32% and a TIME (MCF7 [10]) of 0.00833 h. The Activity (HeLa [11]) was “Active”, the Ratio (HeLa [12]) was 6 and the Activity (MCF7 [13]) was 59%. For the same compound, the Activity (HeLa [14]) was 8.9 nM, the inhibition (Homo sapiens [15]) was 13% and the inhibition (Homo sapiens [16]) was “Active”. For the same compound, the Activity (HeLa [17]) was 11%, the Activity (HeLa [18]) was 9% and the Activity (HeLa [19]) was “Dose-dependent effect”. The Activity (HeLa [20]) was “Active”, the Activity (HeLa [21]) was 65.3% and the Activity (HeLa [22]) was “inactive”. The Activity (MCF7 [23]) was 3 min⁻¹.
